≈ marks a conversion by molar mass, not a printed value. Calls of active or inactive are those of the source. The calls are words filed in the database; no cut-off is given here.
Legend:
[1] = Inhibition of Trypanosoma brucei glyceraldehyde-3-phosphate dehydrogenase
[2] = target: T1, Trypanothione reductase (Trypanosoma cruzi, UniProt P28593); experiment: Inhibition of Trypanosoma cruzi trypanothione reductase
[3] = target: T1, Trypanothione reductase; experiment: Non-competitive inhibition of Trypanosoma cruzi trypanothione reductase assessed as reduction in NADPH consumption using varying levels of trypanothione disulfide as substrate by Lineweaver-Burk plot analysis
In short: (§1)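 Same TcTR assay with two fixed inhibitor concentrations and TS2 at 20, 40, 60, 100, 200 μM; inhibition type from Lineweaver–Burk plots; Ki by nonlinear least-squares fit of direct plot; inhibitor assays at least duplicate.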

[4] = target: Trypanothione reductase (Trypanosoma cruzi) (UniProt P28593); experiment: Inhibition of Trypanosoma cruzi trypanothione reductase assessed as reduction in NADPH consumption at 20 uM using 100 uM trypanothione disulfide as substrate by spectrophotometric method relative to control
Chain of Trypanothione reductase (Trypanosoma cruzi) (P28593 whole entry, looked up): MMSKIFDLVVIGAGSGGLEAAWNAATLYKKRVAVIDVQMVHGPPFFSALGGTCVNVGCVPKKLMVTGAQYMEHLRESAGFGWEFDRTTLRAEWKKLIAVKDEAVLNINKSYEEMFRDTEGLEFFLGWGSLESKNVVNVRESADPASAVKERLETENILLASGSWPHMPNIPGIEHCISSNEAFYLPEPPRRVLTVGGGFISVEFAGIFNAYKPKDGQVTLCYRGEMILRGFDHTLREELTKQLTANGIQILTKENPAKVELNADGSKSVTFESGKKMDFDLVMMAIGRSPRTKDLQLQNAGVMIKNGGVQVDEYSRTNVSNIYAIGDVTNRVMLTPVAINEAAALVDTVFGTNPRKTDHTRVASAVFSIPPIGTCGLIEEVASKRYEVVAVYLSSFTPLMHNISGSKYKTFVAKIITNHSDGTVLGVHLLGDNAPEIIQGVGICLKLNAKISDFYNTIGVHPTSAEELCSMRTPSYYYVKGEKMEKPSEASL
In short: (§2)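 Recombinant TcTR (5–10 mU) at 25 °C in 40 mM HEPES, 1 mM EDTA, pH 7.5, 100 μM NADPH, 5% DMSO; started with trypanothione disulfide; NADPH consumption read at 340 nm; percentage inhibition calculated.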

[5] = target: Trypanothione reductase (Trypanosoma cruzi) (UniProt P28593); experiment: Inhibition of Trypanosoma cruzi trypanothione reductase assessed as reduction in NADPH consumption at 20 uM using 40 uM trypanothione disulfide as substrate by spectrophotometric method relative to control; in short: as §2
[6] = target: hERG (KCNH2) (Homo sapiens, UniProt Q12809); experiment: Inhibition of Tracer Red binding to human ERG expressed in membranes at 10 uM by fluorescence polarization assay relative to control; details: membranes expressing human ERG, probe Tracer Red
Chain of hERG (KCNH2) (Q12809 whole entry): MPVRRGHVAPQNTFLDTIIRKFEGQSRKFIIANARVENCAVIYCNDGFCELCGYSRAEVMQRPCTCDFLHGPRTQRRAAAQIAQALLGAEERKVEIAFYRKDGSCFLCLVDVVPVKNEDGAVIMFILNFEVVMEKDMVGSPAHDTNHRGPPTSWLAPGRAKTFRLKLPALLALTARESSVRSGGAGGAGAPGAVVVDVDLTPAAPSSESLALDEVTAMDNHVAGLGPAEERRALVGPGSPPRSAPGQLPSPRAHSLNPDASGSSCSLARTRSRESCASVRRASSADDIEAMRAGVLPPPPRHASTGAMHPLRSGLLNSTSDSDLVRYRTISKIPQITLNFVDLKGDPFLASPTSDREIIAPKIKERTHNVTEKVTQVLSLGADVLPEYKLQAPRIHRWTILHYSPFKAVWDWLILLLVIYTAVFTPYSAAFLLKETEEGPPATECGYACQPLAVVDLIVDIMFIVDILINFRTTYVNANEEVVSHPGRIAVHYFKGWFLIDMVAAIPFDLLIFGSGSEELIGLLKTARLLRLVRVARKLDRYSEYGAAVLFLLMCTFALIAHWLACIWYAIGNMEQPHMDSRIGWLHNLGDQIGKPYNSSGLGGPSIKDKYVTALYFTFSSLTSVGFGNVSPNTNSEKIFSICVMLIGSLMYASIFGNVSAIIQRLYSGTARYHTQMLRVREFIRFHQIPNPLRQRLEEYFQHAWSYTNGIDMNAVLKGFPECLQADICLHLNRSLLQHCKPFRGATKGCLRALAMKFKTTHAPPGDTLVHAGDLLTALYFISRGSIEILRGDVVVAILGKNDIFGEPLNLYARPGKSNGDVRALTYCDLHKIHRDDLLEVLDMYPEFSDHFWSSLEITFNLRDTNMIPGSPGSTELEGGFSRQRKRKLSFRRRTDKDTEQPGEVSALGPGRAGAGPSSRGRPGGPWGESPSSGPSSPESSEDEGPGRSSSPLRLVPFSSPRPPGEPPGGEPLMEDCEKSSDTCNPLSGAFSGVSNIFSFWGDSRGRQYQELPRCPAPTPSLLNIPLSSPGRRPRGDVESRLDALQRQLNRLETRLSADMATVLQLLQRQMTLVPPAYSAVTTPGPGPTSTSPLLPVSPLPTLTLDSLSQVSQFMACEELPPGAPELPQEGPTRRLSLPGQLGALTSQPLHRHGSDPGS
In short: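 Fluorescence polarization displacement of a high-affinity red fluorescent tracer from hERG channel–containing membrane fraction.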

[7] = target: T2, CYP1A2 (Homo sapiens, UniProt P05177); experiment: Inhibition of human CYP1A2 at 10 uM by P450-Glo assay relative to control; format: ADME
T2 sequence (P05177 whole entry): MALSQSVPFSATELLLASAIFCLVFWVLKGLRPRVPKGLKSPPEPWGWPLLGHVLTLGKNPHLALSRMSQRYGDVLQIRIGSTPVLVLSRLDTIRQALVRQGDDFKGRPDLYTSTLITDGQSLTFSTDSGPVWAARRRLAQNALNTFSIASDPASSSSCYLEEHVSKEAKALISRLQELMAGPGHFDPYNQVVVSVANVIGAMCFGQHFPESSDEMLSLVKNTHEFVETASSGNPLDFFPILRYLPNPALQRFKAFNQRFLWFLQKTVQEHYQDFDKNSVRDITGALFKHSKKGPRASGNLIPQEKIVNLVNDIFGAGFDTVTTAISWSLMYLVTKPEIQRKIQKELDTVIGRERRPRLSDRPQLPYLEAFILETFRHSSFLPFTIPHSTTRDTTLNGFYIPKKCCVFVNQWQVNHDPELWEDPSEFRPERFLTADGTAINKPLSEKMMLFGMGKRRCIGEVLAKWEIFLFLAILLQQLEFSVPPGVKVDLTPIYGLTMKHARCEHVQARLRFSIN
In short: (§3)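 P450-Glo luminescent platform: CYP action on each substrate generates light; decreased light taken as inhibition.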

[8] = target: CYP2C9 (Homo sapiens, UniProt P11712); experiment: Inhibition of human CYP2C9 at 10 uM by P450-Glo assay relative to control; format: ADME; in short: as §3
Chain of CYP2C9 (P11712 whole entry): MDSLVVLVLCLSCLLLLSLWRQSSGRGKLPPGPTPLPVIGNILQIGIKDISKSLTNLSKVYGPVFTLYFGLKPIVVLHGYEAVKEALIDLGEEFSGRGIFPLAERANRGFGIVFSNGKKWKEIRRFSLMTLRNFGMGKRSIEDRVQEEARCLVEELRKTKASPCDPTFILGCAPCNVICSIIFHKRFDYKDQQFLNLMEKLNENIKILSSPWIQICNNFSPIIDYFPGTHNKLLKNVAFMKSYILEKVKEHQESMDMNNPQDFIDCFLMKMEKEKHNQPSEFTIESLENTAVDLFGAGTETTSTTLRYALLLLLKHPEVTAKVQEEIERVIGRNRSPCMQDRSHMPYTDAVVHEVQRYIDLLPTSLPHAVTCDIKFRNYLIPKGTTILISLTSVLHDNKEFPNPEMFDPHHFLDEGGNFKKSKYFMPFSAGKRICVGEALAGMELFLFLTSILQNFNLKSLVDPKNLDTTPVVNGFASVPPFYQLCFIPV

[9] = target: CYP2C19 (Homo sapiens, UniProt P33261); experiment: Inhibition of human CYP2C19 at 10 uM by P450-Glo assay relative to control; format: ADME; in short: as §3
Chain of CYP2C19 (P33261 whole entry): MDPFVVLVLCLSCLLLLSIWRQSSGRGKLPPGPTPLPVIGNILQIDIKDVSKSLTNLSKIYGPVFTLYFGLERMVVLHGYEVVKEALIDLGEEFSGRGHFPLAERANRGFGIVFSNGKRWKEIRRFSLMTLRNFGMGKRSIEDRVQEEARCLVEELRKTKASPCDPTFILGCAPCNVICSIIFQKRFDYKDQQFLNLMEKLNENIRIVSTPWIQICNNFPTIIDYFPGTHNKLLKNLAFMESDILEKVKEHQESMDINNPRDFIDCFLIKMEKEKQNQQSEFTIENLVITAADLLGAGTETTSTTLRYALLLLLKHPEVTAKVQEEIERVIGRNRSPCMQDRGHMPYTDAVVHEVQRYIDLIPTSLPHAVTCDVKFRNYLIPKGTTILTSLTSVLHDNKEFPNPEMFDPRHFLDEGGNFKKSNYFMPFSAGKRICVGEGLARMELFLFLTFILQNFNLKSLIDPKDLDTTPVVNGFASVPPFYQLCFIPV

[10] = target: CYP2D6 (Homo sapiens, UniProt P10635); experiment: Inhibition of human CYP2D6 at 10 uM by P450-Glo assay relative to control; format: ADME; in short: as §3
Chain of CYP2D6 (P10635 whole entry): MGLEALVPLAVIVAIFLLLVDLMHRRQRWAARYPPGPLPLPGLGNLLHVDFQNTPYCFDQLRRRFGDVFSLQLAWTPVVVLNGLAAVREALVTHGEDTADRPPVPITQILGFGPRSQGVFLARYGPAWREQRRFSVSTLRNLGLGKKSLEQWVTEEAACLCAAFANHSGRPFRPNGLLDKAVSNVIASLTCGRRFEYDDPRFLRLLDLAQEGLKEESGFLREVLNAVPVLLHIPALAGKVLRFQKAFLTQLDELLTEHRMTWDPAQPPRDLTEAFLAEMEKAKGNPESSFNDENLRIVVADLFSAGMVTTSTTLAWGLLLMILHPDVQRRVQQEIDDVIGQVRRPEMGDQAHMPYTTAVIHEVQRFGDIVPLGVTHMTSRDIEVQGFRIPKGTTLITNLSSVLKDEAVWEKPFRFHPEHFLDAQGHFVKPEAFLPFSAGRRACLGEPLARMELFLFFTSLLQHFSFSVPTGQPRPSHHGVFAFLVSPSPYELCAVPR

[11] = target: CYP3A4 (Homo sapiens, UniProt P08684); experiment: Inhibition of human CYP3A4 at 10 uM by P450-Glo assay relative to control; format: ADME; in short: as §3
Chain of CYP3A4 (P08684 whole entry): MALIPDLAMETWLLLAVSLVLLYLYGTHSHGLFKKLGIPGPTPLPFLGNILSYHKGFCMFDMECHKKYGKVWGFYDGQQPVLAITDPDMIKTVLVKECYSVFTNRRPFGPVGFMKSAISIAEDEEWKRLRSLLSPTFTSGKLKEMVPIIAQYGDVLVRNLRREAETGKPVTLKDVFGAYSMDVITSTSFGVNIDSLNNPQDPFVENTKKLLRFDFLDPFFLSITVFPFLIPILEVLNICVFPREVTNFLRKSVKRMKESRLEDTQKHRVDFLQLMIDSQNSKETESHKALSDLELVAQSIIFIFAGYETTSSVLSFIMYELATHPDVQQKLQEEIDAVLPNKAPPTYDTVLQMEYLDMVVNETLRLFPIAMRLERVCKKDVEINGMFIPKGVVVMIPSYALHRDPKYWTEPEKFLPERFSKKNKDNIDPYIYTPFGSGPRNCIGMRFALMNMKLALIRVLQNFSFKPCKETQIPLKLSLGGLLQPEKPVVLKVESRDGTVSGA

[12] = Cytotoxicity against human A549 cells assessed as cell growth at 10 uM by CellTiter-Glo assay relative to control; format: cell-based; details: read-out: Activity
In short: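 A549 cells; cellular ATP measured by CellTiter-Glo luminescence as a proxy for cell number; paclitaxel 10 μM as positive control.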

[13] = system: 786-0; experiment: Cytotoxicity against human 786-O cells assessed as mitochondrial viability at 10 uM by CMXRos staining based high-content imaging analysis relative to control; format: cell-based; details: 786-0, 10 µM
In short: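 786-O cells kept in RPMI-1640 with 2 mM glutamine, 10% FCS, streptomycin and penicillin G; mitochondria of live cells stained with MitoTracker Red CMXRos and imaged by high-content imaging.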

[14] = target: T3, Pteridine reductase 1 (Leishmania major) (UniProt Q01782); experiment: Inhibition of Leishmania major pteridine reductase 1 assessed as reduction in conversion of dihydrobiopterin to tetrahydrobiopterin at 10 uM up to 50 mins in presence of NADPH by cytochrome c reduction coupled photometric assay relative to control
T3 sequence (whole entry): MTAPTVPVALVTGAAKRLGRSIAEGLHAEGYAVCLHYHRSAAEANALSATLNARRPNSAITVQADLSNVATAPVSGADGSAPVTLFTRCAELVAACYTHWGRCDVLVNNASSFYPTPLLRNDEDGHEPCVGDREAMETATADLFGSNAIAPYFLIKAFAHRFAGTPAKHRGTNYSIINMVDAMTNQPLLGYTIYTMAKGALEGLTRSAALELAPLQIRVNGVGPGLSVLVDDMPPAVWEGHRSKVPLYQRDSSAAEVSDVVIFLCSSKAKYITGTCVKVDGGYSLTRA

[15] = target: T4, Pteridine reductase, putative (Trypanosoma brucei) (UniProt Q581W1); experiment: Inhibition of Trypanosoma brucei pteridine reductase 1 assessed as reduction in conversion of dihydrobiopterin to tetrahydrobiopterin at 10 uM up to 50 mins in presence of NADPH by cytochrome c reduction coupled photometric assay relative to control
T4 sequence (whole entry): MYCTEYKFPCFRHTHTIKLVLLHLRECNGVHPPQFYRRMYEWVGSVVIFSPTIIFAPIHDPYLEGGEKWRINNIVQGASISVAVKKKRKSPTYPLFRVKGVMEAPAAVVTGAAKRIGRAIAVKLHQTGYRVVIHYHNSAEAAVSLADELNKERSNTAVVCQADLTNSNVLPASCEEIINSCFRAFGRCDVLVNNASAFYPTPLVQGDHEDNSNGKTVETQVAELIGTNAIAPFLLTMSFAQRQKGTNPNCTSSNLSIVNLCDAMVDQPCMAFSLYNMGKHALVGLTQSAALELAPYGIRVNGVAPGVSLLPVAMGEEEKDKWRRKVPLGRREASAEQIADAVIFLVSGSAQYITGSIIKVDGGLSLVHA

[16] = Solubility in PBS after overnight incubation by nephelometry; format: physicochemical
[17] = Solubility in pH 7.4 Hanks simulated body fluid after overnight incubation by nephelometry; format: physicochemical
[18] = system: Trypanosoma brucei; experiment: Inhibition of Trypanosoma brucei glyceraldehyde-3-phosphate dehydrogenase at 10 uM using GAP as substrate in presence of NAD+ by spectrophotometric method relative to control
In short: (§4)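 Recombinant TbGAPDH (200–300 μg protein) in 10 mM triethanolamine, 1.7 mM NaHCO3, 100 mM KCl, 5 mM MgSO4, 1 mM EDTA, pH 7.6, 25 °C, with 400 μM NAD+, 500 μM KH2PO4, 300 μM GAP; NAD+ reduction followed at 340 nm; inhibitors from DMSO stocks; triplicate; reported as percentage activity.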

[19] = Inhibition of Trypanosoma brucei glyceraldehyde-3-phosphate dehydrogenase using GAP as substrate in presence of NAD+ by spectrophotometric method; in short: as §4
[20] = target: Trypanothione reductase (Trypanosoma cruzi) (UniProt P28593); experiment: Inhibition of Trypanosoma cruzi trypanothione reductase assessed as reduction in NADPH consumption at 100 uM using 100 uM trypanothione disulfide as substrate by spectrophotometric method relative to control; in short: as §2
[21] = target: Trypanothione reductase (Trypanosoma cruzi) (UniProt P28593); experiment: Inhibition of Trypanosoma cruzi trypanothione reductase assessed as reduction in NADPH consumption at 100 uM using 40 uM trypanothione disulfide as substrate by spectrophotometric method relative to control; in short: as §2
[22] = system: Trypanosoma brucei brucei; experiment: Growth inhibition of Trypanosoma brucei brucei Lister 427 bloodstream forms at 50 uM by SYBR Green based assay relative to control; format: functional; details: read-out: GI
[23] = target: T3, Pteridine reductase 1 (Leishmania major); experiment: Inhibition of Leishmania major pteridine reductase 1 assessed as reduction in conversion of dihydrobiopterin to tetrahydrobiopterin at 50 uM up to 50 mins in presence of NADPH by cytochrome c reduction coupled photometric assay relative to control
[24] = target: T4, Pteridine reductase, putative (Trypanosoma brucei); experiment: Inhibition of Trypanosoma brucei pteridine reductase 1 assessed as reduction in conversion of dihydrobiopterin to tetrahydrobiopterin at 50 uM up to 50 mins in presence of NADPH by cytochrome c reduction coupled photometric assay relative to control
[25] = target: Trypanothione reductase (Trypanosoma cruzi) (UniProt P28593); experiment: Inhibition of Trypanosoma cruzi trypanothione reductase assessed as reduction in NADPH consumption at 10 uM using 100 uM trypanothione disulfide as substrate by spectrophotometric method; in short: as §2
[26] = target: Trypanothione reductase (Trypanosoma cruzi) (UniProt P28593); experiment: Inhibition of Trypanosoma cruzi trypanothione reductase assessed as reduction in NADPH consumption at 10 uM using 40 uM trypanothione disulfide as substrate by spectrophotometric method; in short: as §2
[27] = target: T1, Trypanothione reductase; experiment: Mixed-type inhibition of Trypanosoma cruzi trypanothione reductase assessed as reduction in NADPH consumption using varying levels of trypanothione disulfide as substrate by Lineweaver-Burk plot analysis; in short: as §1
[28] = system: Trypanosoma brucei brucei; experiment: Growth inhibition of Trypanosoma brucei brucei Lister 427 bloodstream forms at 10 uM by SYBR Green based assay relative to control; format: functional; details: read-out: GI
[29] = system: Leishmania infantum; experiment: Growth inhibition of Leishmania infantum MHOM/BR/72/BH046 amastigotes infected in human THP1 cells at 10 uM after 48 hrs by Draq 5 staining based high-content automated imaging analysis relative to control; format: functional; details: MHOM/BR/72/BH046, THP-1, 48 h, read-out: GI
In short: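 THP-1 cells differentiated 48 h with 50 ng/mL PMA, infected 24 h with 6-day-old promastigotes (50 per cell), then treated 48 h; 0.5% DMSO negative, 10 µM amphotericin B positive. Paraformaldehyde-fixed, Draq5-stained, imaged; infection ratio normalized to DMSO-treated infected and non-infected controls.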

[30] = system: Trypanosoma cruzi; experiment: Growth inhibition of Trypanosoma cruzi Y trypamastigotes infected in human U2OS cells at 10 uM after 72 hrs by Draq 5 staining based high-content automated imaging analysis relative to control; format: functional; details: read-out: GI
In short: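 U2OS cells (3,000/well) co-seeded with Y strain trypomastigotes at 5:1 right after compound addition; 72 h at 37 °C, 5% CO2. Fixed, stained, imaged and normalized as for the Leishmania assay; host toxicity from cell ratio against negative-control wells.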

[31] = target: T3, Pteridine reductase 1 (Leishmania major); experiment: Inhibition of Leishmania major pteridine reductase 1 assessed as reduction in conversion of dihydrobiopterin to tetrahydrobiopterin at 20 uM up to 50 mins in presence of NADPH by cytochrome c reduction coupled photometric assay relative to control
[32] = target: T4, Pteridine reductase, putative (Trypanosoma brucei); experiment: Inhibition of Trypanosoma brucei pteridine reductase 1 assessed as reduction in conversion of dihydrobiopterin to tetrahydrobiopterin at 20 uM up to 50 mins in presence of NADPH by cytochrome c reduction coupled photometric assay relative to control

T1 sequence (P28593 whole entry): as the sequence (P28593 whole entry, looked up) above

CN(C)CCOc1cc2ccc(OC3=CC(=O)c4cc5ccccc5cc4C3=O)cc2oc1=O
IC50 [1]: 5.4 µM
Ki [2]: 2.3 µM

COc1cccc2c1C(=O)c1oc3c(c1C2=O)c(=O)oc1ccccc13
Ki [3]: 22.4 µM
inhibition [4]: 41.1%
inhibition [5]: 42.6%
inhibition at 10 µM [6]: 42.7%
inhibition at 10 µM [7]: 99.2%
inhibition at 10 µM [8]: 89.3%
inhibition at 10 µM [9]: 55.5%
inhibition at 10 µM [10]: 108%
inhibition at 10 µM [11]: 38.5%
viability at 10 µM [12]: 166%
Activity [13]: 89.95%
inhibition [14]: -3.51%
inhibition [15]: -5.69%
solubility kinetic [16]: 70 µM (≈ 24.2 µg/mL)
solubility kinetic [17]: 35 µM (≈ 12.1 µg/mL)

Nc1ccc2oc(=O)c3c4c(oc3c2c1)C(=O)c1c(O)cccc1C4=O
inhibition [18]: 75%
IC50 [19]: 2.1 µM
inhibition [20]: inactive
inhibition [21]: inactive
inhibition of growth at 50 µM [22]: 77%
inhibition at 10 µM [6]: -7.99%
inhibition at 10 µM [7]: 37.8%
inhibition at 10 µM [8]: 85.9%
inhibition at 10 µM [9]: 63.6%
inhibition at 10 µM [10]: 71.5%
inhibition at 10 µM [11]: 46.8%
viability at 10 µM [12]: 157%
Activity [13]: 97.94%
inhibition [23]: 6.19%
inhibition [24]: 5.82%
solubility kinetic [16]: 14 µM (≈ 4.86 µg/mL)
solubility kinetic [17]: 35 µM (≈ 12.2 µg/mL)

O=C1c2oc3c(c2C(=O)c2cccc(O)c21)c(=O)oc1ccccc13
inhibition [18]: 64%
inhibition [25]: 37.8%
inhibition [26]: 65%
Ki [27]: 5.6 µM
inhibition of growth at 10 µM [28]: < 20%
inhibition of growth at 10 µM [29]: < 20%
inhibition of growth at 10 µM [30]: < 20%
inhibition at 10 µM [6]: 67.1%
inhibition at 10 µM [7]: 57.3%
inhibition at 10 µM [8]: 61.5%
inhibition at 10 µM [9]: 107%
inhibition at 10 µM [10]: 102%
inhibition at 10 µM [11]: 40.8%
viability at 10 µM [12]: 138%
Activity [13]: 82.16%
inhibition [31]: 28.1%
inhibition [32]: 0.94%
solubility kinetic [16]: 14 µM (≈ 4.65 µg/mL)
solubility kinetic [17]: 70 µM (≈ 23.3 µg/mL)

Reference: ChEMBL document CHEMBL4130494, “Crassiflorone derivatives that inhibit Trypanosoma brucei glyceraldehyde-3-phosphate dehydrogenase (TbGAPDH) and Trypanosoma cruzi trypanothione reductase (TcTR) and display trypanocidal activity” (Eur J Med Chem, 2017)
